Tests used:
[1] = biological target: T1, Steroid 17-alpha-hydroxylase/17,20 lyase (Rattus norvegicus, UniProt P11715); assay: Inhibition of 17-alpha-hydroxylase activity of rat testicular microsomal P450-17alpha
T1 sequence (P11715 whole entry): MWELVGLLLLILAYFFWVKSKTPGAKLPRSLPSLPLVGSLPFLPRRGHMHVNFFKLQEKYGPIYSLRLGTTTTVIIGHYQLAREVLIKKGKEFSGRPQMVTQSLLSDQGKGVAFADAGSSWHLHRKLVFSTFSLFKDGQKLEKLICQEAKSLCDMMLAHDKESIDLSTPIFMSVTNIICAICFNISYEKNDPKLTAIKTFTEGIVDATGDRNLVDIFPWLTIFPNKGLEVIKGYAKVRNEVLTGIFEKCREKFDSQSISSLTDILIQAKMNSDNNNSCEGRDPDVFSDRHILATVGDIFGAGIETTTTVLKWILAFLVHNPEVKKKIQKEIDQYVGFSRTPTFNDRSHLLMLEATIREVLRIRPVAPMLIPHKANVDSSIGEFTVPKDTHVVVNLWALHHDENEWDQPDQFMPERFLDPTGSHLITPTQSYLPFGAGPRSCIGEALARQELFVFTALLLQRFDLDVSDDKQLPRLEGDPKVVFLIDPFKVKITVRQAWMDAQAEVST
How it was run: (§1)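 Rat testicular microsomal enzyme incubated with radiolabelled substrate. The radiolabelled substrate was separated from the incubation mixture and identified by thin layer chromatography. Both the 17α-hydroxylase and the 17,20-lyase components were assessed this way.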

[2] = biological target: T1, Steroid 17-alpha-hydroxylase/17,20 lyase; assay: Inhibition of 17,20-lyase activity of rat testicular microsomal P450-17alpha; how it was run: as §1

Structure (SMILES)	IC50 [1]	IC50 [2]
CCCc1ccc(S(=O)(=O)Oc2ccc(Cn3ccnc3)cc2)cc1	1210 nM	30 nM
Oc1ccc(Cn2ccnc2)cc1	2500 nM	1470 nM
Ic1ccc(Cn2ccnc2)cc1	730 nM	164 nM
O=S(=O)(Oc1ccc(Cn2ccnc2)cc1)c1ccc(C(F)(F)F)cc1	1040 nM	34 nM
O=S(=O)(Oc1ccc(Cn2ccnc2)cc1)c1ccc(F)cc1	200 nM	14 nM
c1ccc(Cn2ccnc2)cc1 [BENZYLIMIDAZOLE]	> 3000 nM	> 3000 nM
CC(=O)N1CCN(c2ccc(OCC3COC(Cn4ccnc4)(c4ccc(Cl)cc4Cl)O3)cc2)CC1 (centres undefined) [KETOCONAZOLE]	2660 nM	206 nM

Now those with a lower IC50 [1], led by results:

IC50 [1]	IC50 [2]	Structure (SMILES)
110 nM	20 nM	CCc1ccc(S(=O)(=O)Oc2ccc(Cn3ccnc3)cc2)cc1
70 nM	40 nM	CCCCc1ccc(S(=O)(=O)Oc2ccc(Cn3ccnc3)cc2)cc1
130 nM	160 nM	CCCCCc1ccc(S(=O)(=O)Oc2ccc(Cn3ccnc3)cc2)cc1
100 nM	10 nM	O=S(=O)(Oc1ccc(Cn2ccnc2)cc1)c1ccc(-c2ccccc2)cc1
40 nM	30 nM	Cc1ccc(S(=O)(=O)Oc2ccc(Cn3ccnc3)cc2)cc1

Source: ChEMBL document CHEMBL1221300, “Synthesis and biochemical evaluation of a range of (4-substituted phenyl)sulfonate derivatives of 4-hydroxybenzyl imidazole-based compounds as potent inhibitors of 17alpha-hydroxylase/17,20-lyase (P45017alpha) derived from rat testicular microsomes” (Bioorg Med Chem Lett, 2010)
